# Hits are enriched below; roughly 4.2% of the tested compounds scored in any of these assays.
# GalR3 antagonist: antagonists of human GalR3. O60755. inhibition, % at 3 µM. HEK293 GalR3-CNG cAMP membrane potential fluorescence; galR3 body fused to GalR1 C-terminus. 360,000 compounds, 0.44% hits;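 active = inhibition above the screen-wide average plus 3 SD, cut at about 13% in these data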;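 note: forskolin and galanin both at EC90 stimulate the cells; cAMP rise reported by CNG channel membrane potential dye signal; 0% = forskolin plus galanin with DMSO and 100% = forskolin alone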
# TAAR1 antag: antagonists of human TAAR1; AID 624466; 360,000 compounds, 1.5% hits; CHO RD-HGA16 TAAR1, Fluo-8 calcium fluorescence, antagonist; Q96RJ0; inhibition, % at 3 µM;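 active = inhibition above a per-plate cutoff, the mean inhibition of test compounds on that plate plus 3 SD, cut at about 49% in these data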;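 note: 0% = DMSO plus EC80 beta-PEA response and 100% = DMSO alone without agonist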
# Target sequence (Q96RJ0 whole entry, looked up): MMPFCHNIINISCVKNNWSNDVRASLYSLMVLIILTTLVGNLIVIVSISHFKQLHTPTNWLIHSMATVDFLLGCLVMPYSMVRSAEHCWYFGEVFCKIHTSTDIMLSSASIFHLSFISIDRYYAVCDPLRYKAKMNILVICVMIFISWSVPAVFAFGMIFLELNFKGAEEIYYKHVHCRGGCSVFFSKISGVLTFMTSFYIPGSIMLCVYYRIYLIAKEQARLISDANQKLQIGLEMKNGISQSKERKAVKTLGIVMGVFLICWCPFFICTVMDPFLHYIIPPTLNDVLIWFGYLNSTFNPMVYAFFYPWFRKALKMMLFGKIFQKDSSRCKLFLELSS
#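 Assay system: CHO-derived RD-HGA16 cells stably expressing human TAAR1 plus Gα16. Timing: 140 s kinetic read after compound, 140 s after agonist. Technique: kinetic Fluo-8 calcium fluorescence measurement. Measure: % inhibition of agonist calcium response.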
# TAAR1 ag: agonists of human TAAR1 | 360,000 compounds, 0.99% hits | CHO RD-HGA16 TAAR1, Fluo-8 calcium fluorescence; vehicle wells 0%, saturating PEA agonist 100% | Q96RJ0 | activation, % at 3 µM;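 active = activation above the mean activation of all test compounds in the run plus 3 SD, cut at about 38% in these data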
#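 Assay system: CHO-derived RD-HGA16 cells with stable Gα16 and human TAAR1; timing: 17-24 h seeding, 75 min 37 °C dye, 30 min RT; read-out: % activation from peak over basal fluorescence ratio, DMSO-to-PEA scaled; measured by: kinetic Fluo-8 calcium fluorescence; benchmarks: low control DMSO, high control PEA (EC100); doses: 3 µM single concentration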
# OX1R antag-1: human HCRTR1 antagonism; O43613; CHO/OX1R cells, Fluo-8 calcium fluorescence, orexin A; inhibition, % at 5 µM; 330,000 compounds, 0.43% hits;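 active = inhibition above its plate's threshold, mean inhibition of all tested compounds on the plate plus 3 SD, cut at about 37% in these data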;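 note: 0% = orexin A challenge wells and 100% = SB-334867-A antagonist wells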
# Target sequence (O43613 whole entry, looked up): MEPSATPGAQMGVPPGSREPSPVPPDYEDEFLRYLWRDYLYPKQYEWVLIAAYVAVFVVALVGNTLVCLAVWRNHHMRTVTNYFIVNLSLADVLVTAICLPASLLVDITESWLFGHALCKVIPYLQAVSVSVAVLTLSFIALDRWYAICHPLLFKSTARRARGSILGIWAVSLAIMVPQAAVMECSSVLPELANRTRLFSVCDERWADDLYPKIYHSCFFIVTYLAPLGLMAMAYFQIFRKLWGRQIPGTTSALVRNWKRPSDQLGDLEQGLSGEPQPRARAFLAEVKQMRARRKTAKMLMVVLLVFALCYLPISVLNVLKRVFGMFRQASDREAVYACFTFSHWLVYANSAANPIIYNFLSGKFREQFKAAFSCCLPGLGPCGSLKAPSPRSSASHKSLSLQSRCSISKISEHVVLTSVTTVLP
# OX1R antag-2: OX1R (human) antagonism; O43613; OX1R-expressing cells, FRET antagonist read-out; inhibition, % at 6.6 µM; 330,000 compounds, 1.8% hits; in the data active = inhibition mostly above about 38%, no sharp cut-off; inactive = mostly below about 40%;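 note: 0% = agonist challenge alone and 100% = reference antagonist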
# CHO parental Ca: signal in parental CHO cells, OX1R antagonist counter-screen | inhibition, % at 5.6 µM | parental CHO-K1, ATP-induced calcium, Fluo-8 fluorescence | 330,000 compounds, 0.63% hits;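 active = inhibition above that plate's mean sample inhibition plus 3 SD, cut at about 26% in these data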;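 note: 0% = ATP-challenged DMSO wells and 100% = DMSO wells without ATP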
#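 Assay system: parental CHO cells; Read-out basis: percent inhibition of ATP-evoked calcium rise, normalized to controls; Benchmarks: ATP and no-ATP DMSO wells; Compound dosing: single nominal dose of 5.6 µM per compound; Signal: Fluo-8 calcium dye fluorescence; Also added: ATP as calcium-mobilizing challenge; Repeats: singlicate.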
# GalR3 conf: confirmation of human galanin receptor 3 antagonists. shares compounds with GalR3 antagonist. HEK293 GalR3 CNG cAMP biosensor, membrane potential fluorescence; galR3 fused to GalR1 carboxy tail; challenged with forskolin and galanin at EC90. inhibition, % at 3 µM. 1,600 compounds, 59% hits;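 active = inhibition above the primary screen's cutoff, the mean inhibition of all screened compounds plus 3 SD, cut at about 13% in these data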;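 note: 0% = forskolin plus galanin and 100% = forskolin alone with DMSO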
# HEK-CNG parental: acts as nonspecific agonist in parental HEK-CNG cells | shares compounds with GalR3 antagonist | activation, % at 3 µM | HEK293-CNG parental cells, cAMP membrane potential fluorescence; normalised: DMSO wells 0%, forskolin wells 100% | 1,600 compounds, 10% hits; in the data active = activation above about 1.3%
# * hit, by the source's call; nt = no result shown.
SMILES,GalR3 antagonist,TAAR1 antag,TAAR1 ag,OX1R antag-1,OX1R antag-2,CHO parental Ca,GalR3 conf,HEK-CNG parental
COc1ccc(C(=O)CSc2nnc(Cn3cnc4ccccc43)o2)cc1,94.7*,17.1,9.2,35.5,30.1,38.2*,111.4*,-0.5
CCN(CC)S(=O)(=O)c1ccc(O)c(NC(=O)c2ccc(N3CCOCC3)c([N+](=O)[O-])c2)c1,22.7*,8.9,4.9,-12.3,5.4,-5.6,11.2,0.4
CCN(C(=O)CN1C(=O)S/C(=C\c2ccccc2Cl)C1=O)C1CCS(=O)(=O)C1 (stereo not drawn),1.1,0.5,0.4,nt,nt,nt,nt,nt
CCN1C(=O)/C(=C2/Sc3ccccc3N2CC)S/C1=N\c1ncn[nH]1,17.8*,24.3,7.6,-15.0,65.0,-10.6,10.6,-0.4
COc1ccc(N(C(=O)c2snc(C(N)=O)c2N)C(C(=O)NC2CCCC2)c2ccco2)cc1 (stereo not drawn),17.9*,-14.1,4.2,-37.3,10.4,-14.7,0.3,0.1
CN(C)S(=O)(=O)c1cccc(C(=O)Nc2ccccc2[N+](=O)[O-])c1,15.3*,-12.5,4.2,-18.5,26.3,-11.5,2.3,-0.1
CC1CCCN(C2=C(NS(=O)(=O)c3ccc(Br)cc3)C(=O)c3ccccc3C2=O)C1 (stereo not drawn),3.9,-28.7,29.5,-32.4,41.1,-7.9,nt,nt
CCOc1ccc(/C=C2\SC(=O)N(c3ccc(O)cc3)C2=O)cc1OC,nt,nt,nt,-16.1,38.3,-5.8,nt,nt
COCCN1CCN(C(=O)c2ccc3nc(Cc4ccc(OC)c(OC)c4)oc3c2)CC1,87.5*,-9.1,1.9,-4.1,5.6,7.8,48.0*,-0.2
COc1ccc(NS(=O)(=O)c2ccc(NC(=O)c3ccc(CN4CCOCC4)cc3)cc2)cc1,88.7*,36.1,18.0,10.8,19.1,6.1,118.2*,-1.0
Cc1ccc(NS(=O)(=O)c2ccc(C(=O)NC3CCN(Cc4ccccc4)CC3)cc2)cc1,90.5*,2.0,16.6,15.2,3.9,-9.9,103.2*,0.6
Cc1ccc(Oc2nc3ccccc3n3c(C)nnc23)c(C)c1,-3.8,6.5,0.7,-12.6,1.4,-3.9,nt,nt
Cc1ccc(O)c(N=Cc2cc(Cc3ccccc3)cc([N+](=O)[O-])c2O)c1,13.4*,-0.6,4.8,nt,nt,nt,10.0,-0.5
COc1ccc(OC)c(C2C3=C(COC3=O)Nc3cc4c(cc32)OCO4)c1 (stereo not drawn),27.8*,-13.6,19.1,-10.7,0.7,-18.0,22.9*,1.4*
CC(=O)c1cn(CCOc2cc(C)ccc2C)c2ccccc12,84.4*,27.2,2.8,6.7,45.1,32.6*,84.5*,0.8
CN(c1ccc(C(=O)Nc2ccc(S(=O)(=O)N3CCCC3)cc2)cc1)S(C)(=O)=O,93.5*,-5.0,3.8,-1.4,16.4,-7.3,95.4*,0.0
COc1ccc(NC(=O)c2cc(-c3cccs3)on2)c(OC)c1,-3.5,-7.6,-2.9,-1.9,44.4,-27.4,nt,nt
Nc1nc(Cl)nc2c1ncn2[C@H]1C[C@H](O)[C@@H](CO)O1,49.3*,-8.6,0.5,-5.2,11.8,-3.6,56.9*,1.3*
COC(=O)[C@H](Cc1ccccc1)NC(=O)NCCc1ccc(OC)cc1,-6.9,2.6,7.2,3.1,-3.4,-16.8,nt,nt
CC1CC(C)CN(C(=O)c2cccc(S(=O)(=O)N3c4ccccc4CC3C)c2)C1 (stereo not drawn),-5.5,-3.4,10.6,nt,nt,nt,nt,nt
COc1ccc(S(=O)(=O)N2CCCCCC2)cc1C(=O)Nc1ccc(C(=O)N(C)C)cc1,14.5*,9.0,0.6,nt,nt,nt,5.4,-0.1
Cc1cnc(C(=O)N2CCCC(C(=O)c3ccc(C(C)(C)C)cc3)C2)cn1 (stereo not drawn),-5.6,8.0,3.4,-7.2,10.8,-25.7,nt,nt
FC(F)(F)c1cnc2c(-c3ccc(Cl)cc3Cl)noc2c1,-3.2,14.0,5.9,-27.9,25.9,-7.1,nt,nt
O=C(CSc1nnc(-c2n[nH]c3ccccc23)n1-c1ccccc1)Nc1cccc(Cl)c1,21.0*,47.7,7.3,-13.0,16.1,-16.8,13.6*,-1.3
CCCN(CCC)CCCNC(=O)c1cn(CC)c2ccc(S(=O)(=O)N(C)C3CCCCC3)cc2c1=O,0.1,-52.9,-2.0,-25.0,7.9,-19.3,nt,nt
SMILES,GalR3 antagonist,TAAR1 antag,TAAR1 ag,OX1R antag-1,OX1R antag-2,CHO parental Ca,GalR3 conf,HEK-CNG parental
COc1ccc(/C=C2\SC(=N)N(c3ccc(F)cc3)C2=O)cc1OC,18.5*,8.0,0.1,6.8,38.6,-11.7,16.7*,0.9
O=C(O)c1cccc(Nc2nc(-c3ccccc3)nc3ccccc23)c1,-9.4,20.1,2.4,10.2,6.2,1.4,nt,nt
CC1CCN(C(=O)c2ccc3c(c2)C(=O)c2ccccc2-3)CC1,-8.7,11.8,4.3,nt,nt,nt,nt,nt
COc1ccc(CCC(=O)OCC(=O)Nc2sccc2C(N)=O)cc1OC,98.8*,33.8,16.0,46.2*,36.3*,46.7*,91.8*,-0.1
Cn1c(=O)c2c(nc(NCC3CCCO3)n2Cc2ccccc2)n(C)c1=O (stereo not drawn),nt,-3.5,11.5,-25.4,3.0,-7.3,4.6,0.0
COc1ccc(NC(=O)c2cc(S(=O)(=O)N3CCCCC3)ccc2OC)cc1,-8.2,-21.4,0.7,-1.8,17.8,5.2,nt,nt
CCSc1nsc(NC(=O)Nc2cccc(F)c2)n1,69.3*,17.1,14.4,103.8*,84.4*,101.2*,28.2*,-0.9
CCOCCCNC(=S)N1CCN(Cc2ccc3c(c2)OCO3)CC1,15.1*,0.6,3.3,-16.3,13.9,7.9,0.8,-0.1
Cc1cc(C)cc(NC(=O)c2cc(S(=O)(=O)N3CCCC3)cn2C)c1,nt,-12.1,-1.3,-24.9,-3.0,-9.2,nt,nt
CCN=C1S/C(=C\c2cc(OCC)c(O)cc2Br)C(=O)N1CC,15.9*,-7.4,0.6,-15.2,6.4,-20.7,21.1*,0.1
COc1cccc(Nc2nc(NCC3CCCO3)c3ccccc3n2)c1 (stereo not drawn),-7.2,17.4,20.5,-17.2,10.0,-15.6,nt,nt
CCC(C)c1ccc(NC(=O)COC(=O)c2nc3nccc(C)n3n2)cc1 (stereo not drawn),14.6*,1.8,0.4,-7.1,33.4,6.2,13.7*,0.2
CC(C)Cc1cc(C(=O)NCc2cccs2)no1,nt,-12.6,3.0,-11.8,-7.2,-10.4,nt,nt
CC(C)(CN=C1NS(=O)(=O)c2ccccc21)CNC(=O)c1ccccc1,0.6,29.8,7.9,-25.5,12.8,0.2,nt,nt
Cc1cc(C)n(-c2ccc(C(=O)Nc3ccc(S(=O)(=O)NCc4ccco4)cc3)cc2)n1,70.9*,62.1*,15.3,28.2,28.7,29.8,60.7*,-0.6
